Only some compounds are listed: those with a hit (about 4.8% of all), similar ones and a draw of the others.
PAFAH1B2 inh = PAFAH1B2 enzyme inhibitors, primary screen, biochemical, fluorescence polarization, human. recombinant PAFAH1B2, FP-rhodamine activity probe. 1.2% of 340,000 active. Platelet-activating factor acetylhydrolase IB subunit alpha2 (Homo sapiens), P68402. inhibition, % at 3.39 µM;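 active means inhibition above the mean of all tested compounds plus 3 SD, cut at about 24% in these data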
PAFAH2 inh = PAFAH2 enzyme inhibitors, primary screen, biochemical, fluorescence polarization, human. Platelet-activating factor acetylhydrolase 2, cytoplasmic (Homo sapiens), Q99487. recombinant PAFAH2, FP-rhodamine activity probe. inhibition, % at 3.39 µM. 0.99% of 340,000 active. AID 492956, 2010;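 active means inhibition above the mean over all tested compounds plus 3 SD, cut at about 30% in these data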;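 further: inhibitors block probe labeling of enzyme so polarization drops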
PAFAH1B3 inh = PAFAH1B3 enzyme inhibitors, primary screen, biochemical, fluorescence polarization, human | inhibition, % at 3.39 µM | 0.28% of 340,000 active | Platelet-activating factor acetylhydrolase IB subunit alpha1 (Homo sapiens), Q15102 | recombinant PAFAH1B3, FP-rhodamine probe | AID 492972, 2010;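 active means inhibition above the screen-wide average of all tested compounds plus 3 SD, cut at about 25% in these data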
UCH37 DUB inh = inhibitors of human UCH37 deubiquitinase, primary screen, biochemical, Ub-AMC cleavage, fluorescence. Ubiquitin carboxyl-terminal hydrolase isozyme L5 (Homo sapiens), Q9Y5K5. inhibition, % (test concentration not listed). AID 588478, 2011. 0.33% of 330,000 active. purified proteasome/UCH37;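 active means mean inhibition over replicate wells above about 20%, limit read from the data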
Target sequence (Q9Y5K5 whole entry, looked up): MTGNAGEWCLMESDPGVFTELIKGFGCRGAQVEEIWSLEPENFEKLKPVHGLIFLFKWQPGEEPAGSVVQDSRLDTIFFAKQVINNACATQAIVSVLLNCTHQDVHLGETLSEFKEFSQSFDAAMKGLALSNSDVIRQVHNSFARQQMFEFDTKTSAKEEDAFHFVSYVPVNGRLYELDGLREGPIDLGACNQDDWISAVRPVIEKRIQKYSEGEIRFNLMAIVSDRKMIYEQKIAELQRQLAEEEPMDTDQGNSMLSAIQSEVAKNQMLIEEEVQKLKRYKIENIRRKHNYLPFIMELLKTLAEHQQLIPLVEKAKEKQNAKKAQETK
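Signal – fluorescence, ex 355 nm, em 460 nm · System – Proteasome-bound UCH37 · Input – 0.15 nM proteasome as dispensed · Timing – 30 min preincubation with enzyme, 25 min cleavage at room temperature · Read-out basis – percent inhibition of cleavage signal versus uninhibited and no-proteasome wells · Medium – Tris-HCl pH 7.4 with ATP-MgCl2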
pPAFAH FP inh = pPAFAH enzyme inhibitors, primary screen, biochemical, fluorescence polarization, human. Platelet-activating factor acetylhydrolase (Homo sapiens), Q13093. recombinant pPAFAH, FP-rhodamine probe fluorescence polarization. inhibition, % at 3.39 µM. 1.5% of 330,000 active. AID 463082, 2010;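 active means inhibition above the mean inhibition across the screen plus 3 SD, cut at about 25% in these data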;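 further: inhibitors block binding of the rhodamine activity-based probe so polarization drops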
NR3A LBD binder = binders of NR3A ligand-binding domain, primary screen, biophysical, differential scanning fluorimetry, uHTS; NR3A LBD differential scanning fluorimetry, Tm shift; 0% = protein alone, 100% = glycine-bound protein; Tm shift relative to glycine control, % at 25 µM; 2.5% of 340,000 active;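 active means melting temperature shift of at least 10% of the positive control shift, at one fixed dose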
A number is an active result; – = inactive; · = no result shown.

SMILES	PAFAH1B2 inh	PAFAH2 inh	PAFAH1B3 inh	UCH37 DUB inh	pPAFAH FP inh	NR3A LBD binder
CCOC(=O)C1=C(CC)Nc2ccccc2N=C1NC(=O)c1cc(S(=O)(=O)N(C)C)ccc1Cl	–	–	–	–	–	17
Nc1nonc1-n1nnc(C(=O)NN=Cc2ccc(OCc3ccccc3F)cc2)c1CN1CCCCC1	·	·	·	–	·	·
Cc1c(Cl)cccc1NC(=O)Nc1ccc(C(N)=O)cc1	–	–	–	–	–	11.2
COc1ccc(NS(=O)(=O)c2cccc(C(=O)N/N=C/c3c(F)c(F)c(F)c(F)c3F)c2)cc1	–	–	–	·	·	12
O=C(COC(=O)c1ccc(NS(=O)(=O)c2ccc3c(c2)OCCO3)cc1)NCC1CCCO1 (stereo not given)	–	–	–	–	–	–
CC1OC(Nc2ccc(N=Nc3ccccc3)cc2)C(O)C(O)C1O (stereo not given)	–	–	–	–	–	–
CCOC(=O)c1ccc(NC(=NS(=O)(=O)c2ccccc2)c2ccccc2)cc1	·	·	·	–	·	·
CC1C(=O)C(C)C(c2cc(Cl)ccc2O)NC1c1cc(Cl)ccc1O (stereo not given)	–	–	–	–	–	26.8
CCCCCOC(=O)Nc1ccc(S(=O)(=O)Nc2cccc([N+](=O)[O-])c2)cc1	–	–	–	–	–	28
CC(=NO)C(=O)C(CN1CCCCC1)CN1CCCCC1	·	·	·	–	·	·
Oc1ccc(Cl)cc1-c1cc(-c2ccccc2Cl)[nH]n1	–	–	–	–	–	–
COc1cccc(C(=O)/C=C/Nc2ccc(S(=O)(=O)Nc3cccc(C(C)=O)c3)cc2)c1	–	–	–	–	–	13
O=C1OC[C@@H]2CCCN2C(=O)[C@H](CC(=O)N(CCO)Cc2ccccc2)C/C=C\C[C@H]1Cc1ccc(F)cc1	33.0	–	–	–	–	–
O=C1C(Oc2ccccc2)C(c2ccc3c(c2)OCO3)N1CCc1ccc(F)cc1 (stereo not given)	–	–	–	–	–	13.0
Nc1nc(N)c(Br)c(Nc2ccc(Cl)c(Cl)c2)n1	–	–	–	–	·	–
COc1ccc(C)cc1N(C(=O)c1ccc(F)cc1)c1nc2ccccc2s1	–	–	–	–	–	11
COc1ccc2ccccc2c1C=NN1C(=O)CSC1=S	·	·	·	–	·	·
O=[N+]([O-])c1ccc(-c2nc(NCc3ccccc3)c3ccccc3n2)cc1	–	–	–	–	–	50.3
Clc1ccccc1CN1CCN(N=C/C=C/c2ccco2)CC1	·	·	·	–	·	·
Cc1ccc(C)c(Nc2cc(C)nc(-c3ccccc3O)n2)c1	–	–	–	–	–	–
Cc1nn(Cc2ccccc2)c(Cl)c1C(=O)OCC(=O)NC(=O)NC12CC3CC(CC(C3)C1)C2	–	–	–	–	–	17
CC1=CC(=C(C#N)C#N)C=C(C)N1CCN1CCN(C(=O)Nc2ccc(Cl)c(Cl)c2)CC1	–	–	–	–	–	18
Cc1ccc(-c2cc(C(=O)Nc3ccc(S(=O)(=O)Nc4ncccn4)cc3)[nH]n2)c(O)c1C	–	–	–	–	–	10
CC(=O)Nc1ccc(N=Nc2ccc(O)cc2)cc1	–	–	–	–	–	15
O=C(NN=Cc1ccco1)c1ccc(Br)o1	·	·	·	–	·	·
NC(CSc1nc(-c2ccccc2)c(-c2ccccc2)o1)=NO	·	·	·	–	·	·
O=C(NN=Cc1c(F)cccc1Cl)C(=O)N1CCCCCC1	·	·	·	–	·	·
COc1cccc(C=NNC(=O)CN(C2=NS(=O)(=O)c3ccccc32)c2ccccc2)c1	·	·	·	–	·	·
Cc1ccc(S(=O)(=O)N2[C@@H](c3ccccc3)C(C(=O)O)=CC[C@H]2c2cccs2)cc1	25	–	–	–	–	–
O=C(c1ccc(S(=O)(=O)Nc2ccccc2)cc1)N1CCCC(C(F)(F)F)C1 (stereo not given)	–	–	–	–	27.9	–

Compound activity deposited in PubChem BioAssay by several laboratories.
